Sampled rows, rich in hits. Any-hit rate of the full collection: about 1.8%.
NPY Y1 blocker: NPY-Y1 receptor antagonists, primary screen, cell-based; HEK293-CNG Y1 cells, membrane potential fluorescence; NPY at EC95, then isoproterenol; inhibition, % at 3.6 µM; hit rate 1% among 200,000; AID 1040, 2008;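 active = inhibition above the campaign mean inhibition of all tested compounds plus 3 SD, cut at about 20% in these data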
Target sequence (P25929 whole entry, looked up): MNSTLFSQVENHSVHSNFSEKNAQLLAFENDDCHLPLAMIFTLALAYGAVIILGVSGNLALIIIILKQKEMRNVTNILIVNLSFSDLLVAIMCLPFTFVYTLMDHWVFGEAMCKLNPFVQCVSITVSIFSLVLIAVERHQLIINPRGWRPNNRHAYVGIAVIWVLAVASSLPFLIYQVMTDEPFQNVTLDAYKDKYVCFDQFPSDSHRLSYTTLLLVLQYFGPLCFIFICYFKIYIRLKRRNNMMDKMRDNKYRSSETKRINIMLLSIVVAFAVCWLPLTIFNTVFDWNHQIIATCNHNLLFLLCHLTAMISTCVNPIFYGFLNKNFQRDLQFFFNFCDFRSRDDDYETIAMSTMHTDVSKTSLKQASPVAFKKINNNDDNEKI
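Assay system: HEK293 Y1/CNG channel cell line; Doses: single compound dose of 3.6 µM, 0.4% DMSO; Timing: dye 3 h, compound 60 min room temperature, stimulation 45 min; Technique: Membrane-potential fluorescent dye readout; Measure: % inhibition of NPY effect.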
NPY-Y1 PAM-ag: NPY-Y1 receptor potentiators or agonists, primary screen, cell-based; NPY-Y1 expressing cells, potentiator/agonist activation; activation, % at 3.6 µM; hit rate 0.37% among 220,000; in the data active = activation above about 33%, passing the limit was not always enough;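 note: cells stimulated with NPY at EC10 then isoproterenol at EC100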
NPY2 pot ag: NPY-Y2 potentiators or agonists, primary screen, cell-based | cells expressing NPY-Y2, potentiator/agonist read-out | activation, % at 3.6 µM | hit rate 0.45% among 220,000 | AID 1359, 2008; in the data active = activation above about 27%;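 note: cells stimulated with NPY near EC25 plus isoproterenol at EC100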
NPY Y2 blocker: NPY-Y2 receptor antagonists, primary screen, cell-based. Neuropeptide Y receptor type 2 (Homo sapiens), P49146. NPY-Y2 expressing cells, antagonist mode. inhibition, % at 2.7 µM. hit rate 0.99% among 140,000. AID 793, 2007; in the data active = inhibition above about 17%
Of the large screens only hits and unclear results are named; the others gave an inactive call.

Oc1cccc2ccc[n+](CC(O)Cn3c4ccccc4c4ccccc43)c12 (stereo not given)	none
O=C(O)Cc1c(C(=O)O)[nH]c2ccc(C(=O)O)cc12	none (no result: NPY Y1 blocker, NPY Y2 blocker)
O=[N+]([O-])c1ccc(N=Nc2c(Cl)cc(O)cc2Cl)cc1	NPY-Y1 PAM-ag 67, NPY2 pot ag 65 (no result: NPY Y1 blocker, NPY Y2 blocker)
CC(=O)NC1=NN(C(C)=O)C(c2ccc(F)cc2)S1 (stereo not given)	none (no result: NPY Y2 blocker)
COc1cccc(-c2cc(C(F)(F)F)nc(-n3ccc([N+](=O)[O-])n3)n2)c1	NPY Y1 blocker 21 (no result: NPY Y2 blocker)
COC(=O)COc1ccc(NS(=O)(=O)c2cccc([N+](=O)[O-])c2)cc1	NPY-Y1 PAM-ag 35, NPY2 pot ag 48 (no result: NPY Y2 blocker)
COc1ccccc1CNC(=O)CCS(=O)(=O)c1cccc2nonc12	none
CCc1nc(N[C@H](C(=O)O)C(C)C)c2oc3ccccc3c2n1	none (no result: NPY Y1 blocker, NPY Y2 blocker)
CCN1C(=O)[C@@H]2C(C(=O)c3cnccn3)=NN[C@@H]2C1=O	none (no result: NPY Y1 blocker, NPY Y2 blocker)
COc1ccccc1N1CCN(c2nc(C)nc3c2oc2ccccc23)CC1	NPY Y1 blocker 32, NPY Y2 blocker 20
O=C(NC1CCCCC1)C(c1ccc2ncccc2c1)N(Cc1ccccc1)C(=O)c1cccs1 (stereo not given)	NPY Y1 blocker 24, NPY Y2 blocker 25
O=S(=O)(c1ccc2ccccc2c1)N(CC1CO1)c1ccccc1 (stereo not given)	none (no result: NPY Y2 blocker)
COC(=O)CN1C(c2ccc(Cl)cc2)=Nc2ccc(Cl)cc2C1c1ccccc1 (stereo not given)	NPY Y1 blocker 27, NPY Y2 blocker 19
COc1ccc(/C=N/Nc2cn[nH]c(=O)c2Cl)cc1	none (no result: NPY Y2 blocker)
CC1=CC(C)(C)N(C(=O)C(C)N2C(=O)c3ccccc3C2=O)c2c(C)cc(C)cc21 (stereo not given)	NPY Y1 blocker 28, NPY Y2 blocker 18
C=Cn1cc[n+](CC(=O)C(C)(C)C)c1	none
CC(C)(C)c1ccc(-n2nc(C#N)c(Cl)cc2=O)cc1	NPY-Y1 PAM-ag 67, NPY2 pot ag 61 (no result: NPY Y2 blocker)
Cc1ccc(NC(=O)CSc2nc3ccccc3c(=O)n2CCCC(=O)N2CCCC2)cc1	none
CCCCC(c1nnnn1C1CCCC1)N1CCN(C2CCCCC2)CC1 (stereo not given)	NPY Y1 blocker 37, NPY Y2 blocker 26
COc1ccccc1CN(C(=O)Cc1cccs1)C(C(=O)NC1CCCC1)c1ccncc1 (stereo not given)	NPY Y1 blocker 45, NPY Y2 blocker 19
COc1cc(C(C(=O)NC2CCCCC2)N(Cc2ccco2)C(=O)c2cnccn2)cc(OC)c1OC (stereo not given)	none (no result: NPY Y2 blocker)
C=CCNC(=O)/C(C#N)=C\c1cc(Cl)c(O)c(OCC)c1	none
Cc1ccc(S(=O)(=O)N(C)CC(=O)N2CCOCC2)cc1	none
COc1cc2c(cc1OC)-c1cc(NC3CCCCCCC3)nc(=O)n1CC2	NPY Y1 blocker 64, NPY Y2 blocker 72
NNC(=O)/C(=C\c1ccc(Br)cc1)NC(=O)c1cccs1	none (no result: NPY Y2 blocker)
Cc1ccc(OCC(O)Cn2c(=N)n(Cc3ccccc3)c3ccccc32)cc1 (stereo not given)	NPY Y1 blocker 23, NPY Y2 blocker 32
CCOC(=O)Cn1nc(-c2ccc(C)cc2)c2ccccc2c1=O	none (no result: NPY Y2 blocker)
CC(CCc1ccccc1)NC(=O)C(=O)Nc1ccccc1 (stereo not given)	none
Cn1nc(C(F)(F)F)c(-c2ccc(Br)cc2)c1NC(=O)Nc1ccc(F)cc1F	NPY-Y1 PAM-ag 108, NPY2 pot ag 99 (no result: NPY Y1 blocker, NPY Y2 blocker)
COc1ccc(OCC(O)Cn2c(=N)n(Cc3ccccc3)c3ccccc32)cc1 (stereo not given)	NPY Y1 blocker 33, NPY Y2 blocker 32
CCN(CC)CC(C)CNC(=O)CN1C(=O)CSc2ccc(S(=O)(=O)N3CCOCC3)cc21 (stereo not given)	none
Cc1cc(C)c(C(=O)Nc2ccc(Br)c(C(F)(F)F)c2)c(C)c1	NPY Y1 blocker 28, NPY Y2 blocker 30
O=C(NC1CCCC1)C(c1ccsc1)N(Cc1ccccc1)C(=O)Cc1cccs1 (stereo not given)	NPY Y1 blocker 60, NPY Y2 blocker 33
Oc1ccc(Oc2ccc3c(C(F)(F)F)cc(C(F)(F)F)nc3n2)cc1	NPY-Y1 PAM-ag 40, NPY2 pot ag 49
Nc1nc(Nc2ccccc2)nc2ccccc12	NPY-Y1 PAM-ag 73, NPY2 pot ag 68
CC(=O)N1CN(C2CCCC2)Cc2c1sc1c2CCCC1	NPY Y1 blocker 24, NPY Y2 blocker 18
COc1ccc(/C=C/C(=O)c2ccc(O)cc2)cc1COc1ccc(F)cc1	none
COC(=O)c1ccc(NC(=O)c2ccc(CN3CCOCC3)cc2)cc1	none
CC12CC(NC(=O)N1c1ccc(C(=O)N3CCN(c4ccccn4)CC3)cc1)c1ccccc1O2 (stereo not given)	NPY-Y1 PAM-ag 52, NPY2 pot ag 35
CC(C)OCCCNC(=O)NC(=O)c1ccc(Cl)cc1	none (no result: NPY Y2 blocker)
Cc1ccc(C2(c3ccc(C)cc3)CC2C(=O)Nc2ccc([N+](=O)[O-])cc2O)cc1 (stereo not given)	NPY2 pot ag 45
O=C(NC1CCCC1)C(c1ccccc1)N(Cc1ccc2c(c1)OCO2)C(=O)Cc1cccs1 (stereo not given)	NPY Y1 blocker 23, NPY Y2 blocker 21
CC(O)CNCCNCc1c(OCc2ccccc2)ccc2ccccc12 (stereo not given)	NPY Y1 blocker 96, NPY Y2 blocker 38
COc1cccc(-c2[nH]nc3c2C(c2ccc(C)o2)C(C#N)=C(N)O3)c1 (stereo not given)	NPY Y1 blocker 29, NPY Y2 blocker 21
C=CCN(CC(=O)O)S(=O)(=O)c1ccccc1C(F)(F)F	none (no result: NPY Y2 blocker)
CCOC(=O)c1c(N)sc2c(OCC)c(Br)ccc12	none
CC1CC(=O)NN=C1c1ccc(N)c([N+](=O)[O-])c1 (stereo not given)	NPY Y1 blocker 65, NPY Y2 blocker 78
Cc1nnc(SCCOc2ccccc2)s1	none (no result: NPY Y2 blocker)
O=c1cc(CN2CCC3(CC2)OCCO3)c2c(ccc3ccccc32)o1	none
COc1ccc(Nc2nc3ccc(OC)cc3s2)cc1	none (no result: NPY Y2 blocker)
C=CCc1ccccc1OCC(O)CN1CCN(c2ccccc2F)CC1 (stereo not given)	NPY-Y1 PAM-ag 95, NPY2 pot ag 87
COc1ccccc1NC(=O)/C=C/c1ccc2c(c1)OCO2	none (no result: NPY Y2 blocker)
CCC(C)(C(=O)NC1CCCC1)N(Cc1cccs1)C(=O)c1ccc2c(c1)OCO2 (stereo not given)	NPY Y1 blocker 27, NPY Y2 blocker 18
O=C(Nc1cccc(C(F)(F)F)c1)c1cc(-c2ccc(F)cc2)on1	NPY Y1 blocker 22, NPY Y2 blocker 24
Cc1ccc(C(=O)N(CC(=O)NC2CCCC2)Cc2cccs2)s1	none
C=CCc1cc(C)ccc1OCC(O)CN1CCN(c2ccccc2)CC1 (stereo not given)	NPY-Y1 PAM-ag 54, NPY2 pot ag 56
CCCCOc1ccc(Br)cc1/C(C)=N/NC1=NCCN1	NPY Y1 blocker 50, NPY Y2 blocker 50
CC(C)COP(=O)(OCC(C)C)C(Nc1ccccc1)c1ccc(F)cc1 (stereo not given)	NPY Y1 blocker 31, NPY Y2 blocker 23

Screens from PubChem.
